In ChEMBL document CHEMBL1137991, “Novel secoergoline derivatives inhibit both GABA and glutamate uptake in rat brain homogenates: synthesis, in vitro pharmacology, and modeling” (J Med Chem, 2004):

What was measured:
[1] = In vitro inhibition of [3H]DASP transport through rat cerebrocortical membranes; assay type: functional, cell membranes, Membrane
Procedure, shortened: (§1)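 Rat cerebrocortical native plasma membrane vesicle fraction, final pellet in buffer A (145 mM NaCl, 5 mM KCl, 1 mM CaCl2, 1 mM MgCl2, 10 mM glucose, 0.1 mM aminooxyacetate, 2 mM NaHCO3, 20 mM HEPES, pH 7.5). Specific [3H]D-aspartate (24 Ci/mmol) transport measured at 30 °C. Duplicates in 2–6 experiments. IC50 given as mean ± SD.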

[2] = target: T1, GABA transporter (Rattus norvegicus, UniProt P31647+P23978+P31646+P48056); assay: In vitro inhibitory activity against [3H]GABA transport in rat cerebrocortical membranes; assay type: cell membranes
Procedure, shortened: (§2)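 Specific [3H]GABA (61 Ci/mmol) transport was measured at 30 °C in a native plasma membrane vesicle fraction from rat cerebral cortex. Vesicles were suspended in buffer A (Na+/K+/Ca2+/Mg2+ saline, 10 mM glucose, 0.1 mM aminooxyacetate, 20 mM HEPES, pH 7.5). Duplicates in 2–6 experiments. IC50 given as mean ± SD.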

[3] = In vitro inhibition of [3H]DASP transport through rat cerebrocortical membranes with 100 uM TBOA; Phase 1; assay type: functional, cell membranes, Membrane
Procedure, shortened: (§3)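 [3H]D-aspartate (24 Ci/mmol) transport into rat cerebrocortical plasma membrane vesicles in HEPES-buffered saline A, pH 7.5, at 30 °C, with 100 µM DL-TBOA present. An IC50 was taken for each phase of the dose–response curve. Duplicates in 2–6 experiments, mean ± SD.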

[4] = In vitro inhibition of [3H]DASP transport through rat cerebrocortical membranes with 100 uM TBOA; Phase 2; assay type: functional, cell membranes, Membrane; procedure, shortened: as §3
[5] = In vitro inhibition of [3H]DASP transport through rat cerebrocortical membranes without TBOA; Control; assay type: functional, cell membranes, Membrane; procedure, shortened: as §1
[6] = target: T1, GABA transporter; assay: In vitro inhibitory activity against [3H]GABA transport in rat cerebrocortical membranes in the absence of NNC-711; Control; assay type: cell membranes; procedure, shortened: as §2
[7] = target: T1, GABA transporter; assay: In vitro inhibitory activity against [3H]-GABA transport in rat cerebrocortical membranes in the presence of NNC-711 (100 uM); Phase 1; assay type: cell membranes
Procedure, shortened: (§4)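 [3H]GABA (61 Ci/mmol) uptake by rat cerebrocortical membrane vesicles in buffer A, pH 7.5, at 30 °C, with 100 µM NNC-711 present. An IC50 was derived for each phase of the dose–response curve. Duplicates in 2–6 experiments, mean ± SD.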

[8] = target: T1, GABA transporter; assay: In vitro inhibitory activity against [3H]GABA transport in rat cerebrocortical membranes in the presence of NNC-711 (100 uM); Phase 2; assay type: cell membranes; procedure, shortened: as §4

SMILES | IC50 [1] [µM] | IC50 [2] | also measured
CCOC(=O)C1=C(c2ccccc2)C(C)N(C)CC1C(=O)OCC (configuration not stated) | > 1000 | >> 1000 uM | –
COC(=O)/C=C(/c1ccccc1)C(C)N(C)CC(=O)OC.N[C@H](C(=O)O)[C@H](OCc1ccccc1)C(=O)O (configuration not stated) | – | – | IC50 [3]: 0.011 µM; IC50 [4]: 1020 µM; IC50 [5]: 1100 µM
CCOC(=O)C1C(=O)C=C(c2ccccc2)C(C)N1C.N[C@H](C(=O)O)[C@H](OCc1ccccc1)C(=O)O (configuration not stated) | – | – | IC50 [3]: 0.009 µM; IC50 [4]: 591 µM; IC50 [5]: 660 µM
COC(=O)/C=C(\c1ccccc1)C(C)N(C)CC(=O)OC (configuration not stated) | > 1000 | >> 1000 uM | –
CCOC(=O)C1C(=O)C=C(c2ccccc2)C(C)N1C (configuration not stated) | 660 | 680 µM | –
CCOC(=O)CNC(C)C(=O)c1ccccc1.Cl (configuration not stated) | > 1000 | >> 1000 uM | –
COC(=O)/C=C(/c1ccccc1)C(C)N(C)CC(=O)OC.Cl.O=C(O)C1=CCCN(CCON=C(c2ccccc2)c2ccccc2)C1 | – | – | IC50 [6]: 1100 µM; IC50 [7]: 0.044 µM; IC50 [8]: 491 µM
CCOC(=O)/C=C(/c1ccccc1)C(C)N(C)CC(=O)OCC.N[C@H](C(=O)O)[C@H](OCc1ccccc1)C(=O)O (configuration not stated) | – | – | IC50 [3]: 0.034 µM; IC50 [4]: 386 µM; IC50 [5]: 420 µM
CCOC(=O)/C=C(\c1ccccc1)C(C)N(C)CC(=O)OCC (configuration not stated) | > 1000 | >> 1000 uM | –
CCOC(=O)CN(C)C(C)C(=O)c1ccccc1.Cl (configuration not stated) | > 1000 | >> 1000 uM | –
COC(=O)CN(C)C(C)C(=O)c1ccccc1.Cl (configuration not stated) | > 1000 | >> 1000 uM | –
CCOC(=O)C1C(=O)C=C(c2ccccc2)C(C)N1C.Cl.O=C(O)C1=CCCN(CCON=C(c2ccccc2)c2ccccc2)C1 | – | – | IC50 [6]: 680 µM; IC50 [7]: 0.0037 µM; IC50 [8]: 360 µM
CCOC(=O)/C=C(/c1ccccc1)C(C)N(C)CC(=O)OCC.Cl.O=C(O)C1=CCCN(CCON=C(c2ccccc2)c2ccccc2)C1 | – | – | IC50 [6]: 270 µM; IC50 [7]: 0.18 µM; IC50 [8]: 380 µM
CCOC(=O)/C=C(/c1ccccc1)C(C)N(C)CC(=O)OCC (configuration not stated) | 420 | 270 µM | –
CC1N(C)C[C@@H](C(=O)O)[C@H](C(=O)O)[C@@]1(O)c1ccccc1 (some centres not stated) | > 1000 | >> 1000 uM | –

Now from value to molecule, other results behind:

IC50 [1] [µM] | IC50 [2] | SMILES | also measured
1100 | 1100 µM | COC(=O)/C=C(/c1ccccc1)C(C)N(C)CC(=O)OC (configuration not stated) | –
> 1000 | >> 1000 uM | CCOC(=O)[C@H]1[C@H](C(=O)O)CN(C)C(C)[C@]1(O)c1ccccc1 (some centres not stated) | –
> 1000 | >> 1000 uM | CCOC(=O)[C@@H]1CN(C)C(C)[C@](O)(c2ccccc2)[C@H]1C(=O)OCC (some centres not stated) | –
